IDH1 mut inh: inhibitors of IDH1 R132H reductase, primary screen, biochemical, plate reader, single point; diaphorase/resazurin fluorescence, 60 min; Isocitrate dehydrogenase [NADP] cytoplasmic (Homo sapiens), O75874; hit rate 0.18% among 70,000; AID 624101, 2012; inhibition, % at 10 µM; in the data active = inhibition above about 34%; inconclusive = no clear call, values can overlap the other calls; inactive = below about 11%
Target sequence (O75874 whole entry R132H): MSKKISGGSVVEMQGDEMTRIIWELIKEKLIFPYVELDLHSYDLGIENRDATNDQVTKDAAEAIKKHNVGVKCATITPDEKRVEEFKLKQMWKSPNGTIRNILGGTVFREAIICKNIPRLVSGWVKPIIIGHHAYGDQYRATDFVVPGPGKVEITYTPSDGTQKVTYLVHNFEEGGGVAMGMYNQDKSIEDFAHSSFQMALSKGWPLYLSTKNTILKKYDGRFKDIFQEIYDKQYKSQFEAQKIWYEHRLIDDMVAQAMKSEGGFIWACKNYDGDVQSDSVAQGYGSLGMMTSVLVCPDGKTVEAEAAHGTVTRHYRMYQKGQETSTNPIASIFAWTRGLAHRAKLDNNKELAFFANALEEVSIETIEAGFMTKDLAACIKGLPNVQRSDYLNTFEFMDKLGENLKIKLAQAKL
KDM4C inh: inhibitors of GASC-1 (KDM4C) histone demethylase, primary screen, biochemical, single concentration HTS. Lysine-specific demethylase 4C (Homo sapiens), Q9H3R0. GST-KDM4C 2-372, H3K9me3 peptide, LANCE TR-FRET. inhibition, % at 12.5 µM. hit rate 0.15% among 96,000;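 active = mean replicate inhibition above about 25%, with at least 55% of replicates also reaching it, limit read from the data, passing the limit was not always enough; inconclusive = only one of those two conditions met; inactive = neither condition met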
Target sequence (Q9H3R0 2-372 limits assumed): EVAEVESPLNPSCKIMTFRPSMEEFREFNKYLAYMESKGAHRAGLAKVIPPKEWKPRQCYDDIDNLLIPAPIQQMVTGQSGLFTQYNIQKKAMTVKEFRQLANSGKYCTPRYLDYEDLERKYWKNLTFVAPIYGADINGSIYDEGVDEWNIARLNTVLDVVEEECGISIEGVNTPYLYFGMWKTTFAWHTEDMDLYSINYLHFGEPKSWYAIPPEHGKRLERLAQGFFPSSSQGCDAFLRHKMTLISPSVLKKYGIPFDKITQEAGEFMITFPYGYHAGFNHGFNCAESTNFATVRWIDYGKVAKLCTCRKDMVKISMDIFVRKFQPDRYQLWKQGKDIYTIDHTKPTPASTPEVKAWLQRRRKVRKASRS
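Test system – GST-tagged GASC-1 (JMJD2C) catalytic fragment, aa 2-372 · Medium – HEPES buffer, pH 7.5, plus ascorbate · Reagent – H3K9me3 peptide with Fe(II)/2OG · Compound – one test concentration per compound · Timing – 30 min reaction, 60 min detection, RT · Technique – TR-FRET with Eu antibody and ULight streptavidin, EDTA stop · Read-out basis – inhibition from TR-FRET ratio decrease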
T cruzi growth-1: T. cruzi intracellular proliferation inhibitors, primary screen, cell-based, beta-gal Tulahuen parasites, NIH3T3 host, luminescence | AID 624255, 2012 | inhibition, % at 8.34 µM | hit rate 5.9% among 77,000 | T. cruzi beta-gal in NIH3T3, GalScreen luminescence, 90 h;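 active = mean inhibition above about 93%, with at least 55% of replicates each passing it, limit read from the data, passing the limit was not always enough; inconclusive = only one of those two conditions holds; inactive = neither condition holds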
Pf Dd2 inh: P. falciparum Dd2 growth inhibitors, primary screen, SYBR Green fluorescence, single dose replicates; 72 h; active compounds read low; activity change, % at 10 µM; hit rate 2.3% among 94,000; in the data active = activity change below about -80%; inconclusive = no clear call, values can overlap the other calls
T cruzi growth-2: T. cruzi intracellular proliferation inhibitors, confirmation, cell-based, NIH3T3 host, beta-gal parasite, luminescence, cherry-pick | shares compounds with T cruzi growth-1 | T. cruzi beta-gal in NIH3T3, GalScreen luminescence, 90 h | inhibition, % at 8.35 µM | hit rate 72% among 5,600 | AID 651739, 2012;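 active = mean replicate inhibition above about 95% and at least 55% of replicates individually reaching it, limit read from the data; inconclusive = only one of the two criteria is met; inactive = neither criterion is met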
T cruzi growth-3: inhibitors of intracellular T. cruzi replication, confirmation, NIH3T3 host cells, beta-gal parasites, cherry-pick, set 2; hit rate 21% among 5,600; inhibition, % at 2.09 µM; AID 651740, 2012; shares compounds with T cruzi growth-1; T. cruzi beta-gal in NIH3T3, GalScreen luminescence, 90 h;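 active = mean inhibition above about 95%, with at least 55% of replicates also reaching it, limit read from the data; inconclusive = meets just one of the two conditions; inactive = meets neither condition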
NIH3T3 tox: cytotoxicity in mouse NIH/3T3 fibroblasts, confirmation, cytotoxicity control for T. cruzi proliferation inhibitor project, cell-based, cherry-pick, single point | NIH/3T3 viability, CellTiter-Glo ATP luminescence, 90 h | cytotoxicity (signal decrease), % at 8.35 µM | AID 651742, 2012 | shares compounds with T cruzi growth-1 | hit rate 14% among 5,600;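 active = mean signal decrease across replicates above about 35% based on untreated-well scatter, with enough replicates individually passing, limit read from the data; inconclusive = no rule stated though some were filed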
3T3 cytotox 2: NIH/3T3 fibroblast cytotoxicity, confirmation, cytotoxicity control, cell-based, cherry-pick, single point, set 2. shares compounds with T cruzi growth-1. NIH/3T3 viability, CellTiter-Glo ATP luminescence, 90 h. AID 651744, 2012. hit rate 56% among 5,600. inhibition, % at 24.9 µM;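 active = mean loss of cell viability signal at or above a set limit, and enough replicates individually reaching it; inconclusive = meets only the mean limit or only the replicate share; inactive = meets neither condition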
Each line names hits and unclear results; the compound was inactive in the other large screens (follow-up assays come after a bar, where shown). The list is not random: actives were taken first. Their share in the collection is about 5.8%.

C[C@H](CO)N1C[C@H](C)[C@@H](CN(C)Cc2ccccc2)Oc2cc(-c3ccncc3)ccc2S1(=O)=O	T cruzi growth-1 117 (no result: IDH1 mut inh) | T cruzi growth-2 99 | T cruzi growth-3 103 | NIH3T3 tox 71 | 3T3 cytotox 2 76
O=C(Nc1ccc(F)cc1)N1CCCCN2[C@H](C1)[C@H](c1ccc(C#CC3CC3)cc1)[C@@H]2CO	T cruzi growth-1 122 (no result: IDH1 mut inh) | T cruzi growth-2 100 | T cruzi growth-3 inactive | NIH3T3 tox inactive | 3T3 cytotox 2 inactive
COc1ccccc1-c1ccc([C@@H]2[C@H](CO)N3CCCCN(C(=O)CN4CCOCC4)C[C@@H]23)cc1	none (no result: IDH1 mut inh)
CNC[C@H]1Oc2cc(C#Cc3ccccc3OC)ccc2S(=O)(=O)N([C@H](C)CO)C[C@@H]1C	T cruzi growth-1 101 (no result: Pf Dd2 inh) | T cruzi growth-2 107 | T cruzi growth-3 inactive | NIH3T3 tox inactive | 3T3 cytotox 2 104
C[C@H]1CN([C@@H](C)CO)C(=O)c2cccc(NC(=O)Nc3cccc4ccccc34)c2O[C@H]1CN(C)C(=O)Nc1ccc(F)cc1	T cruzi growth-1 116 | T cruzi growth-2 109 | T cruzi growth-3 inactive | NIH3T3 tox inactive | 3T3 cytotox 2 inconclusive
C[C@@H]1CN([C@H](C)CO)S(=O)(=O)c2ccc(-c3ccccc3)cc2O[C@H]1CN(C)Cc1ccncc1	none (no result: IDH1 mut inh)
C/C=C/c1ccc([C@H]2[C@@H](CO)N3CCCCN(CCC(F)(F)F)C[C@@H]23)cc1	none (no result: IDH1 mut inh)
CCCC#Cc1ccc([C@H]2[C@@H](CO)N3CCCCN(C(=O)NC4CCCC4)C[C@H]23)cc1	T cruzi growth-1 inconclusive (no result: IDH1 mut inh) | T cruzi growth-2 105.7 | T cruzi growth-3 inactive | NIH3T3 tox 43.8 | 3T3 cytotox 2 103.2
Cc1ccc(-c2ccc([C@@H]3[C@H]4CN(S(=O)(=O)c5cccc(C)c5)CCCCN4[C@H]3CO)cc2)cc1	T cruzi growth-1 inconclusive (no result: IDH1 mut inh, KDM4C inh) | T cruzi growth-2 103.8 | T cruzi growth-3 inactive | NIH3T3 tox inactive | 3T3 cytotox 2 45.5
CCC(Sc1nnc(-c2ccc(NC(C)=O)cc2)n1C)C(=O)Nc1ccc(Cl)cc1 (stereo not given)	none (no result: KDM4C inh, T cruzi growth-1, Pf Dd2 inh)
C[C@H](CO)N1C[C@H](C)[C@H](CN(C)Cc2ccc(C(F)(F)F)cc2)OCc2cn(nn2)CCCC1=O	T cruzi growth-1 inconclusive | T cruzi growth-2 inactive | T cruzi growth-3 inactive | NIH3T3 tox inactive | 3T3 cytotox 2 inactive
CCc1ccccc1NC(=O)CSc1nnc(-c2ccccc2)n1C	none (no result: KDM4C inh, T cruzi growth-1, Pf Dd2 inh)
CCCNC(=O)N(C)C[C@H]1Oc2cc(C#Cc3cccc(F)c3)ccc2S(=O)(=O)N([C@H](C)CO)C[C@@H]1C	T cruzi growth-1 114 | T cruzi growth-2 inactive | T cruzi growth-3 inactive | NIH3T3 tox inactive | 3T3 cytotox 2 60
COc1ccccc1C#Cc1ccc2c(c1)O[C@H](CN(C)Cc1cccnc1)[C@@H](C)CN([C@@H](C)CO)S2(=O)=O	none (no result: T cruzi growth-1)
CCCC#Cc1ccc2c(c1)O[C@@H](CN(C)C(=O)NCCC)[C@@H](C)CN([C@@H](C)CO)S2(=O)=O	none
CC(C)CC#Cc1ccc2c(c1)O[C@@H](CN(C)C(=O)Nc1ccccc1)[C@@H](C)CN([C@@H](C)CO)S2(=O)=O	T cruzi growth-1 127 | T cruzi growth-2 111 | T cruzi growth-3 105 | NIH3T3 tox inactive | 3T3 cytotox 2 103
Cc1ccc(S(=O)(=O)N(C)C[C@H]2OCCCC[C@@H](C)Oc3ccc(NC(=O)Nc4ccccc4)cc3C(=O)N([C@H](C)CO)C[C@H]2C)cc1	T cruzi growth-1 113, Pf Dd2 inh -87 | T cruzi growth-2 109 | T cruzi growth-3 108 | NIH3T3 tox inactive | 3T3 cytotox 2 inactive
C[C@H]1CCCCO[C@H](CN(C)C(=O)Nc2ccc(C(F)(F)F)cc2)[C@@H](C)CN([C@@H](C)CO)C(=O)c2cc(NS(C)(=O)=O)ccc2O1	T cruzi growth-1 97 | T cruzi growth-2 113 | T cruzi growth-3 inactive | NIH3T3 tox inactive | 3T3 cytotox 2 51
COC(=O)CNc1c(F)c(F)nc(F)c1F	none (no result: KDM4C inh, T cruzi growth-1, Pf Dd2 inh)
COc1ccc(S(=O)(=O)N(C)C[C@@H]2Oc3cc(C4=CCCC4)ccc3S(=O)(=O)N([C@@H](C)CO)C[C@@H]2C)cc1	T cruzi growth-1 109 | T cruzi growth-2 104 | T cruzi growth-3 inactive | NIH3T3 tox inactive | 3T3 cytotox 2 39
C[C@@H]1CN([C@H](C)CO)S(=O)(=O)c2ccc(-c3ccncc3)cc2O[C@H]1CN(C)C(=O)c1cccc(F)c1	T cruzi growth-1 112.8 | T cruzi growth-2 inactive | T cruzi growth-3 inactive | NIH3T3 tox inactive | 3T3 cytotox 2 47.2
CC(=O)Nc1ccc(OC(=O)CSc2nc3ccccc3s2)cc1	none (no result: KDM4C inh, T cruzi growth-1, Pf Dd2 inh)
C/C=C/c1cnc2c(c1)C(=O)N([C@H](C)CO)C[C@H](C)[C@H](CN(C)S(=O)(=O)c1ccc(F)cc1)O2	none
OC[C@@H]1[C@H](c2ccc(-c3cccc(F)c3)cc2)[C@H]2CN(CCC(F)(F)F)CCCCN12	T cruzi growth-1 107.5 (no result: IDH1 mut inh) | T cruzi growth-2 99.4 | T cruzi growth-3 inactive | NIH3T3 tox inactive | 3T3 cytotox 2 104.3
Cc1noc(C)c1S(=O)(=O)Nc1ccc2c(c1)C(=O)N([C@H](C)CO)C[C@H](C)[C@@H](CN(C)C(=O)Nc1ccc(C(F)(F)F)cc1)OCCCC[C@H](C)O2	T cruzi growth-1 113.8 | T cruzi growth-2 100.5 | T cruzi growth-3 inactive | NIH3T3 tox inactive | 3T3 cytotox 2 inconclusive
Cc1ccc(-c2ccc3c(c2)O[C@@H](CN(C)Cc2cccnc2)[C@H](C)CN([C@H](C)CO)S3(=O)=O)cc1	T cruzi growth-1 118.1 | T cruzi growth-2 inconclusive | T cruzi growth-3 104.3 | NIH3T3 tox 80.0 | 3T3 cytotox 2 102.4
C[C@@H]1CCCCO[C@H](CN(C)CC2CCCCC2)[C@@H](C)CN([C@H](C)CO)C(=O)c2cc(NC(=O)Nc3ccc(C(F)(F)F)cc3)ccc2O1	none
COc1ccc(CN(C)C[C@H]2OCCCC[C@H](C)Oc3ccc(NC(=O)Nc4ccc(OC)cc4)cc3C(=O)N([C@H](C)CO)C[C@@H]2C)cc1	none (no result: IDH1 mut inh)
Cc1nn(-c2ccccc2)nc1-c1nnc(-c2ccc(Cl)c(Cl)c2)o1	none (no result: KDM4C inh, T cruzi growth-1, Pf Dd2 inh)
CN(C)C(=O)c1cccc(-c2ccc([C@H]3[C@@H](C#N)N(C(=O)C4CCC4)[C@H]3CO)cc2)c1	T cruzi growth-1 102 (no result: IDH1 mut inh) | T cruzi growth-2 inactive | T cruzi growth-3 inactive | NIH3T3 tox inactive | 3T3 cytotox 2 inactive

Bioassay records (PubChem)
